# The source made the active and inactive calls. The rule behind the calls is not given here.
# Tests used:
# [1] = Displacement of [3H]-(+)-MK-801 from phencyclidine binding site of NMDA receptor in pig membranes after 150 mins by scintillation counting analysis; format: cell membranes, Sus scrofa
# Method in brief: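 Thawed membrane preparation (about 100 µg protein) incubated with test compound at various concentrations and 2 nM [3H]-(+)-MK-801 (22.0 Ci/mmol) in TRIS/EDTA (5 mM/1 mM, pH 7.5), 150 min, rt. Stopped by rapid filtration over presoaked filtermats, five water washes, melted solid scintillator, then counting. Nonspecific binding was taken with unlabeled (+)-MK-801. Radioligand Kd 2.26 nM.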
# Rattus norvegicus = organism: Rattus norvegicus; assay: Displacement of [3H]-DTG from sigma-2 receptor in rat liver membranes up to 10 uM after 120 mins by scintillation counting analysis; format: cell membranes; details: Membrane
# Influenza A virus = assay: Antiviral activity against Influenza virus A/FPV/Bratislava/79(H7N7) infected in human A549 cells assessed as viral replication at 5 uM after 24 hrs by plaque assay relative to control; format: functional
# [2] = molecular target: Sigma non-opioid intracellular receptor 1 (Cavia porcellus) (UniProt Q60492); assay: Displacement of [3H]-(+)-pentazocine from sigma-1 receptor in guinea pig brain cortex membranes up to 10 uM after 120 mins by scintillation counting analysis; format: cell membranes; details: Cerebral cortex
# Sigma non-opioid intracellular receptor 1 (Cavia porcellus), sequence (Q60492 whole entry): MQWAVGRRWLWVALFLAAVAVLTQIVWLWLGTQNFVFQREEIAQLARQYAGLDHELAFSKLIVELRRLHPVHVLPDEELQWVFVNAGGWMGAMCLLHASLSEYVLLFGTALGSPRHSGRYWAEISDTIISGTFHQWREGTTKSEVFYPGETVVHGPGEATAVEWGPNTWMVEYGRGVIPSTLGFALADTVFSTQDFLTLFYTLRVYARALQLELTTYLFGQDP
# [3] = molecular target: Glutamate NMDA receptor; GRIN1/GRIN2A (Homo sapiens, UniProt Q05586+Q12879); assay: Displacement of [3H]-(+)-MK-801 from phencyclidine binding site of NMDA receptor in human frontal cortex after 22 hrs by scintillation counting analysis; format: tissue-based
# Glutamate NMDA receptor; GRIN1/GRIN2A, sequence (Q12879 whole entry, other chains not shown): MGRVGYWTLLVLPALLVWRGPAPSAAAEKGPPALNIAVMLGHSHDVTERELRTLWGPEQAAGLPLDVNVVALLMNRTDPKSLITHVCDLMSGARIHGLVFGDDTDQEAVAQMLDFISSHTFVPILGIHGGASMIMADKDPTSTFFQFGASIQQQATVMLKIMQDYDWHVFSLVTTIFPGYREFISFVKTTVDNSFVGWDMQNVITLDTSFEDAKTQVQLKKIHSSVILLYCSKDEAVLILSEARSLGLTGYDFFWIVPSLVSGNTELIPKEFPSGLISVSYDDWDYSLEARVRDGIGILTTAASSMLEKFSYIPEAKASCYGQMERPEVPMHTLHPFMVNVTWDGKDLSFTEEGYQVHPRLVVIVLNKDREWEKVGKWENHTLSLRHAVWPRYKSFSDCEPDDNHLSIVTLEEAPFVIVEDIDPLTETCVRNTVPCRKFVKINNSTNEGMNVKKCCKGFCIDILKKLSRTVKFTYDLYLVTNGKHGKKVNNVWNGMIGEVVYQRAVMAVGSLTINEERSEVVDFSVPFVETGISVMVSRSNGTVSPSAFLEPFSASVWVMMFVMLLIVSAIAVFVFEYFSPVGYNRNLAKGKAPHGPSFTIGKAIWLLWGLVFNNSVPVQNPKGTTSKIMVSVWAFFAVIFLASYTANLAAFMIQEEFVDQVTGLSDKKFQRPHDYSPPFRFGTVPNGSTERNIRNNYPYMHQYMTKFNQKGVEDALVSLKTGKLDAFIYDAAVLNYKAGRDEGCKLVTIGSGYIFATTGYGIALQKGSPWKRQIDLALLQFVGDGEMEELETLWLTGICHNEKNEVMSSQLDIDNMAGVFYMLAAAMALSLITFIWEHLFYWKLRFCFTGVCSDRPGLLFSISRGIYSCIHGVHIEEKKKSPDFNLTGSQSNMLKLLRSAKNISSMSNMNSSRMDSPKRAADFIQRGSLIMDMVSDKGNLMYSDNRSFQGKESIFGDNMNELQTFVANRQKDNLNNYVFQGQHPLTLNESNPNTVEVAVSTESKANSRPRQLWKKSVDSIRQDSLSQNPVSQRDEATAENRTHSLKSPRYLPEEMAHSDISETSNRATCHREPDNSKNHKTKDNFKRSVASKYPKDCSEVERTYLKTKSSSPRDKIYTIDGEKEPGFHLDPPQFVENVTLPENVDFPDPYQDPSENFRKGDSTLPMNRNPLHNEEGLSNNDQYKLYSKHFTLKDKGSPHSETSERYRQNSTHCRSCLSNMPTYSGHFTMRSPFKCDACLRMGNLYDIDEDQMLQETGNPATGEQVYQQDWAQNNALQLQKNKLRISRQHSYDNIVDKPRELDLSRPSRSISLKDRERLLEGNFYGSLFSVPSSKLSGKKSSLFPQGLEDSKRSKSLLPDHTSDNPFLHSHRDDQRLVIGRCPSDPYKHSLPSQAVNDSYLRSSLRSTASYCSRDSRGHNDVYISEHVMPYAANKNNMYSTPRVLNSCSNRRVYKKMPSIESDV
SMILES,Ki [1] [µM],inhibition (Rattus norvegicus),Activity (Influenza A virus) [%],inhibition [2],Ki [3] [µM]
CC12CC3CC(C)(C1)CC(N)(C3)C2 [MEMANTINE],9.74,,,,
N[C@H]1C[C@@]23CCCC[C@@]2(CCC3)C1,11,inactive,116,inactive,
NC1CC23CCCCC2(CCC3)C1 (mixture of isomers),10.5,,65,,
NC12CC3CC(CC(C3)C1)C2 [AMANTADINE],11,,3.9,,10
N[C@@H]1C[C@@]23CCCC[C@@]2(CCC3)C1,16,inactive,97,inactive,
C[C@]12N[C@H](Cc3ccccc31)c1ccccc12 [DIZOCILPINE],0.003,,,,
